Hits are enriched below; roughly 2.3% of the tested compounds scored in any of these assays.
TAAR1 antag: human TAAR1 antagonism. Q96RJ0. CHO RD-HGA16 TAAR1, Fluo-8 calcium fluorescence, antagonist. 360,000 compounds, 1.5% hits. inhibition, % at 3 µM;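 active = inhibition above a per-plate cutoff, the mean inhibition of test compounds on that plate plus 3 SD, cut at about 49% in these data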
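Test system – hTAAR1-expressing CHO RD-HGA16 cells, Gα16-coupled · Reagent – β-PEA at EC80 concentration, post-compound challenge · Compound dosing – 3 µM, single point · Timing – 140 s kinetic read after compound, 140 s after agonist · Detection – Fluo-8 intracellular calcium dye fluorescence, real-time kinetic reads · Control set – DMSO and EC80 PEA controls · Repeats – n of 1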
TAAR1 ag: agonists of human TAAR1; CHO RD-HGA16 TAAR1, Fluo-8 calcium fluorescence; vehicle wells 0%, saturating PEA agonist 100%; activation, % at 3 µM; 360,000 compounds, 0.99% hits; AID 624467;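 active = activation above the mean activation of all test compounds in the run plus 3 SD, cut at about 38% in these data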
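Benchmarks: low control DMSO, high control PEA (EC100); System: CHO RD-HGA16 cells carrying human TAAR1 plus Gα16; Detection: Fluo-8 fluorescence, 5 s baseline then 140 s kinetic read; Schedule: 17-24 h plating, Fluo-8 75 min 37 °C, 30 min RT; Read-out basis: % activation from peak over basal fluorescence ratio, DMSO-to-PEA scaled.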
V1R ag counter: counter-screen for oxytocin receptor agonists: human V1a receptor agonists; P37288; CHO-V1R cells, Fluo-8 calcium fluorescence, agonist mode; 0% DMSO, 100% 3 nM vasopressin; activation, % at 3 µM; 320,000 compounds, 0.25% hits;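 active = activation above the mean activation of all tested compounds plus 3 SD, per screening run, cut at about 20% in these data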;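 note: signal is peak over basal fluorescence ratio across a 100 second FLIPR read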
Target sequence (P37288 whole entry, looked up): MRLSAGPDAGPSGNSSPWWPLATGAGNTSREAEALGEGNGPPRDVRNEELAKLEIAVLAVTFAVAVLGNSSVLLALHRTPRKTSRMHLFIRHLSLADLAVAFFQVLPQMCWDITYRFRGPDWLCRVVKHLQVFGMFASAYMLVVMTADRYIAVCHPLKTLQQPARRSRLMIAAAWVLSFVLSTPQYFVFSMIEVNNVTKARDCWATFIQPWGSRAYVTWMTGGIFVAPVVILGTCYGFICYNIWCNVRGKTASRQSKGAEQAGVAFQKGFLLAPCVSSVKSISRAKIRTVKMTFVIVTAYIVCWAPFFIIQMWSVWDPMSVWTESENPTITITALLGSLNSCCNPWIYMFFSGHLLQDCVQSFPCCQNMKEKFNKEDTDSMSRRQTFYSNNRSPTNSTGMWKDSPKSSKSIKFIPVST
OXTR potentiate: potentiators of human oxytocin receptor; P30559; CHO-OTR cells, Fluo-8 calcium fluorescence, potentiator mode; 0% = oxytocin EC15, 100% = EC100; activation, % at 3 µM; 320,000 compounds, 0.061% hits;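 active = activation above that plate's cutoff, the mean activation of tested compounds plus 3 SD, cut at about 6.6% in these data, passing the limit was not always enough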
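Assay system: CHO-OTR cells, human receptor / Also added: oxytocin at about EC15, sub-maximal agonist stimulus / Dosing: single dose, 3.0 µM nominal final compound concentration / Incubation: 6 min pre-incubation, 100 s read / Technique: Fluo-8 calcium dye fluorescence / Read-out: % activation vs EC15 and EC100 oxytocin / Benchmarks: EC15 oxytocin low, 75 nM oxytocin high / Replicates: singlicate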
OXTR ag: human OXTR agonism. activation, % at 3 µM. CHO-OTR cells, Fluo-8 calcium fluorescence; normalized: DMSO 0%, oxytocin 100%. AID 2435. P30559. 320,000 compounds, 0.32% hits;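 active = activation above the mean of all tested compounds plus 3 SD, cutoff set per screening run, cut at about 20% in these data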;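 note: peak over basal fluorescence ratio from a 100 s FLIPR kinetic read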
nonsel antag count: nonselective antagonist in TAAR1 antagonist counter-screen; shares compounds with TAAR1 antag; counterscreen cell line, calcium fluorescence, antagonist mode; inhibition, % at 3 µM; 2,400 compounds, 77% hits; AID 651780; in the data active = inhibition above about 22%;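 note: CHO-Ga16 host cells stimulated with ATP at an EC80 level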
TAAR1 ant conf: human TAAR1 antagonism, confirmed; inhibition, % at 3 µM; 2,400 compounds, 40% hits; shares compounds with TAAR1 antag; AID 651785; TAAR1-expressing cells, fluorescence antagonist read-out; in the data active = inhibition above about 49%;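 note: CHO-Ga16 host cells challenged with agonist PEA near its EC80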
Ga16 ag counter: nonselective Ga16 agonist in TAAR1 antagonist counter-screen; shares compounds with TAAR1 antag; Ga16-expressing cells, calcium fluorescence, agonist counterscreen; activation, % at 3 µM; 2,400 compounds, 18% hits; AID 651953; in the data active = activation above about 12%
TAAR1 ag counter: counter-screen for human TAAR1 antagonists: TAAR1 agonists. activation, % at 3 µM. shares compounds with TAAR1 antag. 2,400 compounds, 2% hits. hTAAR1 cell line, fluorescence activation, agonist mode; in the data active = activation above about 37%;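 note: CHO cells stably expressing TAAR1 with calcium dye readout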
Each line names hits and unclear results; the compound was inactive in the other large screens (follow-up assays come after a bar, where shown).

Cc1c(NC(=O)C(C)N2C(=O)NC3(CCC(C)CC3)C2=O)c(=O)n(-c2ccccc2)n1C (centres undefined)	none
Nc1ccnc(=O)[nH]1	none
Cc1cc(C)c(S(=O)(=O)N2CCCOC2CNC(=O)C(=O)NCCc2c[nH]c3ccccc23)c(C)c1 (centres undefined)	TAAR1 antag 75 | nonsel antag count 52 | TAAR1 ant conf 68 | Ga16 ag counter 18 | TAAR1 ag counter inactive
O=[N+]([O-])c1ccccc1N(S(=O)(=O)c1ccccc1)S(=O)(=O)c1ccccc1	TAAR1 antag 72.2 (no result: V1R ag counter, OXTR potentiate, OXTR ag) | nonsel antag count 24.1 | TAAR1 ant conf 50.3 | Ga16 ag counter inactive | TAAR1 ag counter inactive
Cn1c(=O)[nH]c2c(c1=O)CCO2	none (no result: V1R ag counter, OXTR potentiate, OXTR ag)
COc1ccc(NS(=O)(=O)c2cc(NC(=O)c3cc(=O)c4ccccc4o3)ccc2OC)cc1	TAAR1 antag 64.2 | nonsel antag count 26.6 | TAAR1 ant conf 52.5 | Ga16 ag counter inactive | TAAR1 ag counter inactive
Cc1c(Cl)ccc(S(=O)(=O)Nc2cccnc2)c1Cl	none
COc1cccc(-c2c(C(=O)N/N=C/c3ccncc3)nnn2-c2nonc2N)c1	none
CC(C)(C)c1ccc(C(=O)OC/C(O)=C(\C#N)c2nc3ccccc3s2)cc1	none
O=C(CSc1nc2ncc(Br)cc2[nH]1)c1ccc([N+](=O)[O-])cc1	none
COc1ccc(-c2ccc3c(c2)S(=O)(=O)c2cccc(C(=O)N4CCN(c5ccccn5)CC4)c2C3=O)cc1OC	none (no result: V1R ag counter, OXTR potentiate, OXTR ag)
c1ccc(-c2cc(-c3nc4ccccc4[nH]3)c3ccccc3n2)cc1	TAAR1 antag 82.8 | nonsel antag count 39.9 | TAAR1 ant conf 66.0 | Ga16 ag counter 12.0 | TAAR1 ag counter inactive
O=C(c1cccc(C(F)(F)F)c1)C1CCCN(C(=O)c2cc(C3CC3)[nH]n2)C1 (centres undefined)	none
Cc1cc(C)n(-c2ccc(C(=O)Nc3ccc(C)c(S(=O)(=O)N4CCOCC4)c3)cc2)n1	TAAR1 antag 77.6 | nonsel antag count 41.0 | TAAR1 ant conf 55.3 | Ga16 ag counter 13.8 | TAAR1 ag counter inactive
O=c1c2cc(F)ccc2sn1-c1ccc(F)cc1	none (no result: TAAR1 antag, TAAR1 ag)
COc1ccc(N(Cc2cc3ccccc3[nH]c2=O)S(=O)(=O)c2ccc(C)cc2)cc1	TAAR1 antag 55 | nonsel antag count inactive | TAAR1 ant conf inactive | Ga16 ag counter inactive | TAAR1 ag counter inactive
Cc1ccc(C2c3[nH]c4ccccc4c3C[C@H]3C(=O)N(c4ccccc4C(=O)NCCN4CCOCC4)C(=O)N23)cc1 (some centres undefined)	TAAR1 antag 61 | nonsel antag count 27 | TAAR1 ant conf inactive | Ga16 ag counter inactive | TAAR1 ag counter inactive
COc1ccc(O)c(/C=N/NC(=S)Nc2cccc(S(=O)(=O)N(C)C)c2)c1	TAAR1 antag 68.2 | nonsel antag count 49.7 | TAAR1 ant conf 62.2 | Ga16 ag counter 18.8 | TAAR1 ag counter inactive
CCOCCCNC(=O)C(c1ccc(Cl)cc1)N(Cc1cccs1)C(=O)c1ccccn1 (centres undefined)	TAAR1 antag 70.5 | nonsel antag count inactive | TAAR1 ant conf inactive | Ga16 ag counter inactive | TAAR1 ag counter inactive
CCCCN(Cc1cc2cc(OC)ccc2[nH]c1=O)S(=O)(=O)c1ccc(C)cc1	TAAR1 antag 77 | nonsel antag count inactive | TAAR1 ant conf inactive | Ga16 ag counter inactive | TAAR1 ag counter inactive

Screening results as filed in PubChem.
